# pEC50, pKi: −log10 of the molar value. The source made the active and inactive calls. No cut-off for these calls is given here.
# How the values were obtained:
# Rattus norvegicus [1] = assay: Testosterone-suppressive activity in Crl:CD(SD) rat assessed as number of animal with plasma testosterone level below the limit of detection at 0.1 nmol/hr, sc through osmotic pumps measured after 6 days by RIA; type: functional
# How it was run: (§1)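 Peptide was dissolved in distilled water or 50% DMSO as 0.1–2 mM pump solutions and delivered by ALZET osmotic pumps implanted subcutaneously in the back of 9-week-old male Crl:CD(SD) rats (n = 5) under ether. Controls received distilled-water pumps. After 6 days, rats were decapitated and plasma was recovered with aprotinin/EDTA. Testosterone was measured by RIA, and the number of rats below the detection limit (0.04 ng/mL) was counted.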
# KiSS-1 receptor [2] = target: T1, KiSS-1 receptor (Homo sapiens, UniProt Q969F8); assay: Agonist activity at human KISS1R transfected in CHO cells assessed as intracellular calcium flux after 24 hrs by functional FLIPR assay; type: cell-based
# How it was run: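 CHO cells stably expressing human KISS1R were seeded at 15 000 cells/mL, cultured 24 h, then loaded with fluo-3 for 1 h at 37 °C in HBSS/HEPES (pH 7.4) with probenecid and FBS. Cells were washed in HBSS with 2.5 mM probenecid. Peptides came from 1 mM DMSO stocks diluted in buffer containing probenecid, 0.2% BSA and 0.1% CHAPS. Fluorescence was recorded on FLIPR for 3 min; peak counts over 0–180 s gave agonist activity.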
# Rattus norvegicus [3] = assay: Testosterone-suppressive activity in Crl:CD(SD) rat assessed as number of animal with plasma testosterone level below the limit of detection at 0.03 mol/hr, sc through osmotic pumps measured after 6 days by RIA; type: functional
# KiSS-1 receptor [4] = target: T2, KiSS-1 receptor (Rattus norvegicus, UniProt Q924U1); assay: Displacement of radioligand from rat KISS1R transfected in CHO cells; type: cell-based
# KiSS-1 receptor [5] = target: T2, KiSS-1 receptor; assay: Agonist activity at rat KISS1R transfected in CHO cells assessed as intracellular calcium flux after 24 hrs by functional FLIPR assay; type: cell-based
# [6] = Stability of the compound in aqueous solution (JP1) assessed as residual ratio at pH 1.2 up to 1 week by HPLC analysis relative to initial level; type: physicochemical
# How it was run: (§2)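 Peptides in aqueous solution at pH 1.2 (JP1, containing 10% acetonitrile), 3, 5 or 7 were kept in the dark at 37 °C for up to 2 weeks. Peptide remaining was quantified from HPLC peak area, with detection at 230–280 nm. The residual ratio (stability index) was expressed relative to the time-0 amount, taken as 100%.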
# [7] = Stability of the compound in aqueous solution assessed as residual ratio at pH 7 up to 1 week by HPLC analysis relative to initial level; type: physicochemical; how it was run: as §2
# [8] = AUC (0 to 24 hrs) in Sprague-Dawley rat at 1 mg/kg, sc after 24 hrs by LC-MS/MS analysis; type: ADME, organism-based; parameters: time < 24 hr, dose 1 mg/kg, route subcutaneous; settings: plasma
# How it was run: (§3)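 Single subcutaneous dose of 1 mg/kg in male Crl:CD(SD) rats, n = 3 per group. Blood was sampled from 5 min to 24 h (5, 10, 15, 30 min; 1, 2, 4, 8, 24 h). Plasma was deproteinized with formic acid/methanol and acetonitrile, and peptide levels were measured by LC-MS. Noncompartmental analysis per animal gave Cmax, Tmax, AUC0-24h, MRT and BA; values are mean ± SD (n = 3).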
# [9] = Stability of the compound in aqueous solution assessed as residual ratio at pH 5 up to 2 weeks by HPLC analysis relative to initial level; type: physicochemical; how it was run: as §2
# [10] = Stability of the compound in aqueous solution (JP1) assessed as residual ratio at pH 1.2 up to 2 weeks by HPLC analysis relative to initial level; type: physicochemical; how it was run: as §2
# [11] = Bioavailability in Sprague-Dawley rat at 1 mg/kg, sc after 24 hrs by LC-MS/MS analysis; type: ADME, organism-based; settings: in vivo; how it was run: as §3
# [12] = Tmax in Sprague-Dawley rat at 1 mg/kg, sc after 24 hrs by LC-MS/MS analysis; type: ADME, organism-based; parameters: dose 1 mg/kg, route subcutaneous; settings: in vivo; how it was run: as §3
# [13] = Total clearance in Sprague-Dawley rat at 1 mg/kg, iv after 24 hrs by LC-MS/MS analysis; type: ADME, organism-based; parameters: dose 1 mg/kg, route intravenous; settings: in vivo
# How it was run: (§4)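 Male Crl:CD(SD) rats (3 per group) got a single intravenous dose of 1 mg/kg. Blood was drawn at 5, 10, 15 and 30 min and at 1, 2, 4, 8 and 24 h. Plasma proteins were removed with 0.2% formic acid/methanol and acetonitrile, and the supernatant was treated with 0.4% formic acid. Peptide was quantified by LC-MS. Noncompartmental parameters were derived per rat, reported as mean ± SD (n = 3).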
# [14] = Volume of distribution at steady state in Sprague-Dawley rat at 1 mg/kg, iv after 24 hrs by LC-MS/MS analysis; type: ADME, organism-based; parameters: dose 1 mg/kg, route intravenous; settings: in vivo, read-out: Vdss; how it was run: as §4
# Rattus norvegicus [15] = assay: Testosterone-suppressive activity in Crl:CD(SD) rat assessed as number of animal with plasma testosterone level below the limit of detection at 2 nmol/hr, sc through osmotic pumps measured after 6 days by RIA; type: functional; how it was run: as §1
# Rattus norvegicus [16] = assay: Testosterone-suppressive activity in Crl:CD(SD) rat assessed as number of animal with plasma testosterone level below the limit of detection at 0.3 nmol/hr, sc through osmotic pumps measured after 6 days by RIA; type: functional; how it was run: as §1
# [17] = C5min in Sprague-Dawley rat at 1 mg/kg, iv after 5 mins by LC-MS/MS analysis; settings: in vivo, read-out: Cmin
# KiSS-1 receptor [18] = target: T1, KiSS-1 receptor; assay: Displacement of radioligand from human KISS1R transfected in CHO cells; type: cell-based
# How it was run: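 Binding used membrane fractions prepared from CHO cells expressing recombinant human KISS1R.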
# [19] = Mean residence time in Sprague-Dawley rat at 1 mg/kg, iv after 24 hrs by LC-MS/MS analysis; type: ADME, organism-based; parameters: dose 1 mg/kg, route intravenous; settings: in vivo; how it was run: as §4
# [20] = Stability of the compound in aqueous solution assessed as residual ratio at pH 7 up to 2 weeks by HPLC analysis relative to initial level; type: physicochemical; how it was run: as §2
# [21] = AUC (0 to 24 hrs) in Sprague-Dawley rat at 1 mg/kg, iv after 24 hrs by LC-MS/MS analysis; type: ADME, organism-based; parameters: time < 24 hr, dose 1 mg/kg, route intravenous; settings: plasma; how it was run: as §4
# [22] = Cmax in Sprague-Dawley rat at 1 mg/kg, sc after 24 hrs by LC-MS/MS analysis; type: ADME, organism-based; parameters: dose 1 mg/kg, route subcutaneous; settings: in vivo; how it was run: as §3
# [23] = Mean residence time in Sprague-Dawley rat at 1 mg/kg, sc after 24 hrs by LC-MS/MS analysis; type: ADME, organism-based; parameters: dose 1 mg/kg, route subcutaneous; settings: in vivo; how it was run: as §3
# Rattus norvegicus [24] = assay: Testosterone-suppressive activity in Crl:CD(SD) rat assessed as number of animal with plasma testosterone level below the limit of detection at 0.5 nmol/hr, sc through osmotic pumps measured after 6 days by RIA; type: functional; how it was run: as §1
# [25] = Stability of the compound in aqueous solution assessed as residual ratio at pH 3 up to 1 week by HPLC analysis relative to initial level; type: physicochemical; how it was run: as §2
# [26] = Stability of the compound in aqueous solution assessed as residual ratio at pH 5 up to 1 week by HPLC analysis relative to initial level; type: physicochemical; how it was run: as §2
# [27] = Stability of the compound in aqueous solution assessed as residual ratio at pH 3 up to 2 weeks by HPLC analysis relative to initial level; type: physicochemical; how it was run: as §2
# Rattus norvegicus [28] = assay: Testosterone-suppressive activity in Crl:CD(SD) rat assessed as plasma testosterone level below the limit of detection at 10 to 100 pmol/hr, sc continuous administration through osmotic pumps measured up to 1 week by RIA; type: functional, organism-based
# How it was run: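 Peptide in 50% DMSO was diluted in distilled water to 10, 30 or 100 μM pump solutions, giving 10–100 pmol/h by subcutaneous ALZET osmotic pump in male Crl:CD(SD) rats (n = 5). Vehicle served as control. Plasma testosterone was measured by RIA after 1 or 4 weeks, with values below 0.04 ng/mL set to 0.04. Results are mean ± SD of five rats, tested by one-tailed Shirley–Williams test versus vehicle.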
# Rattus norvegicus [29] = assay: Testosterone-suppressive activity in Crl:CD(SD) rat assessed as number of animal with plasma testosterone level below the limit of detection […], sc through osmotic pumps measured after 6 days by RIA; type: functional
# Rattus norvegicus [30] = assay: Testosterone-suppressive activity in Crl:CD(SD) rat assessed as number of animal with plasma testosterone level below the limit of detection at 0.05 mol/hr, sc through osmotic pumps measured after 6 days by RIA; type: functional
# T2 sequence (Q924U1 whole entry): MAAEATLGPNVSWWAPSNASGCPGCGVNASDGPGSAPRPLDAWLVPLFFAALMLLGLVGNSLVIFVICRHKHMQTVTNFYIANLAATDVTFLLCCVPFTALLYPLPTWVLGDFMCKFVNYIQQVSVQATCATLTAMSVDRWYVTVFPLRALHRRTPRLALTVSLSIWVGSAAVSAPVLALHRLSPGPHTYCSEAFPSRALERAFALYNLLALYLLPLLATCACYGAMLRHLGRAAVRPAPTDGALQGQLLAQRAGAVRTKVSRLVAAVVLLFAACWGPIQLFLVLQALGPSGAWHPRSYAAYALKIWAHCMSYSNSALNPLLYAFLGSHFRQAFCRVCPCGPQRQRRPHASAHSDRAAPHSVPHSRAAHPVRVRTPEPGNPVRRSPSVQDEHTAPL
# T1 sequence (Q969F8 whole entry): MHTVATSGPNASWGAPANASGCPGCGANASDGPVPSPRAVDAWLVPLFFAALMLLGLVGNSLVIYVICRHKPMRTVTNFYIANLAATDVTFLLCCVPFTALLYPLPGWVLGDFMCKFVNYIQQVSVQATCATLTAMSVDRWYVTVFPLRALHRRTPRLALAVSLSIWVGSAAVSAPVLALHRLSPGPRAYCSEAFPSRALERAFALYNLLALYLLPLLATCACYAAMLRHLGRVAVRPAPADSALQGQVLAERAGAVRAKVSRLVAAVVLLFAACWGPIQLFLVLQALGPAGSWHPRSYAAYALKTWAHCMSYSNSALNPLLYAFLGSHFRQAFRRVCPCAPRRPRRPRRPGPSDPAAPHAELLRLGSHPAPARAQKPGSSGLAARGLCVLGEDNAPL
Structure (SMILES),pEC50 (KiSS-1 receptor [2]),pKi (KiSS-1 receptor [4]),pEC50 (KiSS-1 receptor [5]),remaining at 168 h [6] [%],remaining at 168 h [7] [%],AUC(0-t) at 24 h [8] [ng·h/mL],remaining at 336 h [9] [%],remaining at 336 h [10] [%],bioavailability [11] [%],Tmax [12] [min],clearance [13] [mL/min/kg],Vd [14] [L/kg],concentration at 5 min [17] [ng/mL],pKi (KiSS-1 receptor [18]),MRT [19] [min],remaining at 336 h [20] [%],AUC(0-t) at 24 h [21] [ng·h/mL],Cmax [22] [ng/mL],MRT [23] [min],remaining at 168 h [25] [%],also measured
CCCC(=O)N[C@H](Cc1ccc(O)cc1)C(=O)N[C@H](Cc1c[nH]c2ccccc12)C(=O)N[C@@H](CC(N)=O)C(=O)N[C@H](C(=O)N[C@@H](Cc1ccccc1)C(=O)NNC(=O)N[C@@H](CC(C)C)C(=O)N[C@@H](CCCNC(=N)NC)C(=O)N[C@@H](Cc1c[nH]c2ccccc12)C(N)=O)[C@@H](C)O,9.10,9.96,8.43,,,,,,,,,,,,,,,,,,Activity (Rattus norvegicus [1]): 3 rats (n = 5); Activity (Rattus norvegicus [3]): 0%
CNC(=N)NCCC[C@H](NC(=O)[C@H](CC(C)C)NC(=O)NNC(=O)[C@H](Cc1ccccc1)NC(=O)[C@@H](NC(=O)[C@H](CC(N)=O)NC(=O)[C@@H](Cc1c[nH]c2ccccc12)NC(=O)[C@H](N)Cc1ccc(O)cc1)[C@@H](C)O)C(=O)N[C@@H](Cc1c[nH]c2ccccc12)C(N)=O,9.00,,8.39,64.9,84.9,46,96.5,39.1,9.2,11.4,33.3,1.46,1440,10.44,43.8,72.8,503,47,52.8,98.7,Activity (Rattus norvegicus [1]): 0 rats (n = 5); Activity (Rattus norvegicus [15]): 100%; Activity (Rattus norvegicus [16]): 60%; Activity (Rattus norvegicus [24]): 60%; remaining at 168 h [26]: 98.8%; remaining at 336 h [27]: 98.2%
CNC(=N)NCCC[C@H](NC(=O)[C@H](CC(C)C)NC(=O)NNC(=O)[C@H](Cc1ccccc1)NC(=O)[C@@H](NC(=O)[C@H](CC(N)=O)NC(=O)[C@@H](Cc1c[nH]c2ccccc12)NC(=O)[C@@H](Cc1ccc(O)cc1)NC(C)=O)[C@@H](C)O)C(=O)N[C@@H](Cc1ccccc1)C(N)=O,9.03,10.06,8.41,50.6,84.5,144,96.3,22.3,28.9,25.2,34.5,0.896,1450,10.42,26.4,67.6,497,114,52.8,97.5,inhibition (Rattus norvegicus [28]): Active; Activity (Rattus norvegicus [29]): 0 animals; Activity (Rattus norvegicus [30]): 5%; Activity (Rattus norvegicus [3]): 4%; remaining at 168 h [26]: 98.1%; remaining at 336 h [27]: 95%
CNC(=N)NCCC[C@H](NC(=O)[C@H](CC(C)C)NC(=O)NNC(=O)[C@H](Cc1ccccc1)NC(=O)[C@@H](NC(=O)[C@H](CC(N)=O)NC(=O)[C@@H](Cc1ccncc1)NC(=O)[C@@H](Cc1ccc(O)cc1)NC(C)=O)[C@@H](C)O)C(=O)N[C@@H](Cc1c[nH]c2ccccc12)C(N)=O,9.12,9.77,8.39,58.3,82.6,152,97,33,12.1,25.2,13.2,0.547,2070,10.05,41.4,69.8,1260,90,64.2,98.7,inhibition (Rattus norvegicus [28]): Active; Activity (Rattus norvegicus [29]): 2 animals; Activity (Rattus norvegicus [30]): 5%; remaining at 168 h [26]: 98.5%; remaining at 336 h [27]: 96.8%
